The results in this text go back to PubChem BioAssay.

The nature of experiment [1]: inhibitors of TNFa-induced NFkB p65 translocation, primary screen, imaging, HUVEC, MLSMR starter and 10KST1 sets (AID 438).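 For inhibition: signal is the nuclear over cytoplasmic p65 intensity ratio per well.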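 Note: compound added about 3h40 before a 20 min TNFalpha stimulation.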 As to conditions: HUVEC TNFa-induced p65 nuclear translocation; cell count: measured here: nuclei count (cytotoxicity indicator), at 2.08 µM; inhibition: at 2 µM, stronger effect = higher value, 0% TNFa-plus-vehicle, 100% no-TNFa wells.
A short description of experiment [2]: reduction of polyQ htt aggregates in cells – imaging, exon1htt(103Q)mCFP cells, high-content imaging, primary screen (AID 483;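 active = visual image review flags a hit and inhibition of aggregation exceeds 20%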;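 note: compound exposure lasted 3 days before fixation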;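 for nuclei count: percent of the per-plate median nuclei count of sample wells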). As to conditions: exon1htt(103Q)mCFP cell line, aggregate imaging, at 2 µM; inhibition of aggregation: stronger effect = higher value; nuclei count: measured here: cell count, toxicity.
Experiment [3] is described as follows: endothelial E-selectin expression blockers – imaging, HUVEC, immunofluorescence, MLSMR starter and 10KST1 sets, primary screen (AID 487;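 active = visually confirmed hit in the image check and inhibition above 20%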;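 for inhibition: signal is fraction of cell area covered by stained E-selectin grains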;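 for nuclei count: 100% = median nuclei count of all wells on the same plate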). The conditions noted are these: HUVEC TNFalpha-induced E-selectin immunofluorescence imaging, at 2 µM; inhibition: stronger effect = higher value; nuclei count: measured here: cell number, toxicity.
Experiment [4] has as its target Voltage-gated potassium channel subunit beta-2 (Rattus norvegicus) (UniProt P62483). In words: inhibitors of rat Kvbeta2 reductase activity – biochemical, NADPH fluorescence, primary screen (AID 622;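 active = fluorescence slope higher than the sample average by over 3 SD, cut at about -0.22 in these data, passing the limit was not always enough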;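 note: slope of raw intensity against log time taken from 70 to 1610 s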). The conditions noted are these: recombinant KvBeta, 4-cyanobenzaldehyde reduction, at 10 µM, stronger effect = higher value.
The target is the same in experiment [5]. Description: enhancers of rat Kvbeta2 NADPH turnover – biochemical, NADPH fluorescence, primary screen (AID 623;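 active = NADPH fluorescence slope more negative than the mean of all samples by about 3 SD, 99.7% confidence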;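 note: fluorescence intensity change per second fitted from 20 to 320 s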). As to conditions: Recombinant KvBeta, NADPH fluorescence decrease slope, 10 min; at 10 µM; stronger effect = lower value.
The target in experiment [6] is Alpha-2C adrenergic receptor (Homo sapiens) (UniProt P18825). Description: compounds altering alpha2C-coupled GIRK flux – cell-based, HEK293 alpha2C/GIRK1/2, thallium flux, primary screen (AID 624;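 active = fluorescence slope after compound addition differing from the mean of all screened samples at 99.7% confidence, in either direction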;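 note: slope of fluorescence ratio to pre-addition baseline per second over 15 to 24 s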). As to conditions: thallium flux BTC fluorescence, at 10 µM, actives lie on both sides.
Experiment [7] is described as follows: inhibitors of larval lipid processing in zebrafish, primary screen, whole organism, PED6 fluorescence, gall bladder and intestine (AID 686;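 active = a full or partial loss of lipid-probe fluorescence in the fish gall bladder, intestine or both, judged by eye; inactive = no fluorescence loss, or compound toxic to the fish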;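 note: signal comes from phospholipase A2 cleavage of quenched PED6 carried via bile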). As to conditions: Zebrafish larvae PED6 lipid processing, fluorescence scoring; screened at 20 µM (by protocol). The method in brief: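 Doses: 20 µM single dose. Test system: live zebrafish larvae aged 5-7 days, whole organism. Quantity: five larvae per well. Measured by: By-eye fluorescence microscopy. Reagent: ingested quenched lipid PED6 at 100 nM. Read-out: visual per-well fluorescence inhibition score. Times: overnight exposure of larvae to compound plus PED6.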

A short description of experiment [8]: blockers of RIG-like receptor reporter activation – cell-based, Sendai virus stimulus, luciferase, 10K MLSCN set, TLR/RLR signaling modifier project, primary screen (AID 602276;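 active = inhibition at or above 50% at 10 µM; inactive = inhibition below 50%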;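 note: firefly luciferase from ISG56 promoter only with Renilla not read in this screen; 0% = Sendai virus plus DMSO and 100% = medium plus DMSO without virus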). As to conditions: HEK293 RL24 IRF3 luciferase reporter, at 10 µM, stronger effect = higher value.
A short description of experiment [9]: TLR3 IRF3 reporter activation blockers – cell-based, poly I:C stimulus, luciferase, 10K MLSCN set, primary screen (AID 602277;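 active = inhibition of the reporter signal at or above 50%; inactive = inhibition below 50%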). The conditions noted are these: HEK293-TLR3 RL24 IRF3 luciferase reporter, at 10 µM, stronger effect = higher value.

Active and inactive are the calls of the source.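 Rule for the calls, unless noted: active = inhibition above 20% together with a positive visual image hit; inconclusive = visual image hit but inhibition not above 20%; inactive = no visual image hit.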

Sequence of Voltage-gated potassium channel subunit beta-2 (Rattus norvegicus) (P62483 whole entry, looked up): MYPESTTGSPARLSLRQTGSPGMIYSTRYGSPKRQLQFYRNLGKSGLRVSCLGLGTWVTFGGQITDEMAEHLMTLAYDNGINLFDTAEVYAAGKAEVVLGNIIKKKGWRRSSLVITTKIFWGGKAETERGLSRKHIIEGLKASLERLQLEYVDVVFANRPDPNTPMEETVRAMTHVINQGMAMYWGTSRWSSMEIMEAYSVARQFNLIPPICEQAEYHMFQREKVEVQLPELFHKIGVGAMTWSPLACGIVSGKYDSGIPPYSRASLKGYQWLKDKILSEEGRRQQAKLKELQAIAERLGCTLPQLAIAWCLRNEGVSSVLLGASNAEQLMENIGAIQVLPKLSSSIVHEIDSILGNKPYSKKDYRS
Sequence of Alpha-2C adrenergic receptor (Homo sapiens) (P18825 whole entry, looked up): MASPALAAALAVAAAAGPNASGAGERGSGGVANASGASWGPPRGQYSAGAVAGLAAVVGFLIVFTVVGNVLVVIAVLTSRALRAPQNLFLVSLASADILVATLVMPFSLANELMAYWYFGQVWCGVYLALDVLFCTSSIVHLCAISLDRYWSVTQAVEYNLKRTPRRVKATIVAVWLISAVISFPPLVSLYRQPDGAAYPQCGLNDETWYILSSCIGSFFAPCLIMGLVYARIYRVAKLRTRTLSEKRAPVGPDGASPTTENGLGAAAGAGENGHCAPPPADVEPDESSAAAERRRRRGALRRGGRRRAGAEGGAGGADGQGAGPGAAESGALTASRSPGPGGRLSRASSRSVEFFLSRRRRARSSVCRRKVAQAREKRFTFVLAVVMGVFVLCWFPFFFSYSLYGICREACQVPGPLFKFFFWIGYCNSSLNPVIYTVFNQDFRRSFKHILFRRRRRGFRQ

With `O=C(CN1CCN(c2ccc(F)cc2)CC1)OCc1ccccc1`, the cell count in experiment [1] turned out to be 662. The inhibition is 11.1% (inactive) in [1], 5.8% (inactive) in experiment [3], 6.81% (inactive) in [8] and 6.58% (inactive) in [9]. The inhibition of aggregation in [2] was -6.3% (inactive). Moreover, the nuclei count amounted to 102% in [2] and 118% in [3]. In addition, the fluorescence slope in experiment [4] is -0.356 (inactive). For the same compound, the NADPH fluorescence slope in experiment [5] is -6.7e-05 (inactive). The slope in experiment [6] was 0.00472 (inactive). Also, the call in experiment [7] was inactive.

With `COc1cc2cc(C(c3nnnn3C3CCCC3)N3CCCCCC3)c(=O)[nH]c2cc1OC` (stereo unspecified), the cell count in [1] was found to be 477. In addition, the inhibition in [1] is -13.3% (inactive); in [3] it was 40.8% (inactive); in [8], 17% (inactive); in experiment [9], 20.8% (inactive). Moreover, the inhibition of aggregation in experiment [2] was 22.5% (inactive). The nuclei count came out at 75% in experiment [2] and 73.4% in experiment [3]. Besides, the fluorescence slope in [4] is -0.351 (inactive). Moreover, the NADPH fluorescence slope in experiment [5] was -7.3e-05 (inactive). Further, in experiment [6], the slope is 0.00516 (inactive). In addition, the result in [7] was inactive.

Consider `COc1ccc(NC(=O)N2CCC(c3nc(-c4cccs4)no3)CC2)cc1`, for which, in [1], the cell count was found to be 486. The inhibition was -35.7% (inactive) in [1], -41.5% (inactive) in experiment [3], -1.92% (inactive) in experiment [8] and -22% (inactive) in experiment [9]. In addition, the inhibition of aggregation in experiment [2] was 1.4% (inactive). Also, the nuclei count in experiment [2] is 56.4%; in experiment [3] it was 102%. The fluorescence slope in [4] is -0.36 (inactive). Also, the NADPH fluorescence slope in experiment [5] is -5.2e-05 (inactive). Further, the slope in experiment [6] was 0.00458 (inactive). The compound was classed as inactive in experiment [7].

Regarding `COc1ccc(-c2noc(CSc3nc4ccccc4c(=O)n3-c3ccccc3)n2)cc1OC`, in experiment [1], the cell count is 498. The inhibition in [1] was -1.8% (inactive); in experiment [3] it was -114% (inactive); in [8], 23.5% (inactive); in [9], 26.1% (inactive). Besides, in experiment [2], the inhibition of aggregation is 12.7% (inactive). The nuclei count in experiment [2] stood at 96.7%; in experiment [3], 128%. Moreover, in [4], the fluorescence slope is -0.412 (inactive). In [5], the NADPH fluorescence slope was -4.5e-05 (inactive). In addition, the slope in [6] was 0.0108 (active). Besides, the call in experiment [7] was inactive.

With `O=C(CSc1nc2cc(S(=O)(=O)N3CCOCC3)ccc2o1)NC1CCCc2ccccc21` (stereo unspecified), in experiment [1], the cell count worked out at 571. The inhibition in experiment [1] was -16.3% (inactive); in experiment [3] it was 36.5% (inactive); in [8], 11.5% (inactive); in experiment [9], 99.3% (active). Besides, the inhibition of aggregation in [2] is -7.6% (inactive). In addition, the nuclei count in experiment [2] is 89.9%; in experiment [3], 86.1%. Also, the fluorescence slope in experiment [4] is -0.363 (inactive). For the same compound, the NADPH fluorescence slope in experiment [5] was -8.5e-05 (inactive). In [6], the slope is 0.00378 (inactive). The call in experiment [7] was inactive.

On to `CCOC(=O)N1CCN(C(=O)c2cnn(-c3ccccc3)c2NC(=O)c2ccccc2F)CC1`, for which the cell count in experiment [1] stood at 397. The inhibition was 12.1% (inactive) in experiment [1], -69.8% (inactive) in [3], 16% (inactive) in experiment [8] and 17.2% (inactive) in experiment [9]. For the same compound, the inhibition of aggregation in experiment [2] is 1.7% (inactive). The figures for the nuclei count in experiment [2] and in experiment [3] were 117% and 106%, respectively. Besides, in experiment [4], the fluorescence slope was -0.34 (inactive). In experiment [5], the NADPH fluorescence slope was -3.7e-05 (inactive). Also, in experiment [6], the slope is 0.00614 (inactive). In addition, the compound was called inactive in experiment [7].

In the case of `Cc1ccc(CS(=O)(=O)Cc2ccc(C(=O)NCc3ccccn3)o2)cc1`, in [1], the cell count was 454. Also, the inhibition is 6% (inactive) in experiment [1], 8.5% (inactive) in [3], 12% (inactive) in [8] and 7.77% (inactive) in experiment [9]. Further, in [2], the inhibition of aggregation was -2.9% (inactive). Besides, the nuclei count in experiment [2] was 102%; in [3], 93.1%. Further, the fluorescence slope in [4] is -0.18 (inactive). The NADPH fluorescence slope in experiment [5] is -2.3e-05 (inactive). Moreover, the slope in experiment [6] is 0.00535 (inactive). In addition, the compound was called inactive in experiment [7].

Regarding `Cc1cc(C)cc(N2C(=O)C3C4C=CC(C4)C3C2=O)c1` (stereo unspecified), in experiment [1], the cell count was found to be 643. Besides, the inhibition was -4.8% (inactive) in [1], 28% (inactive) in [3], 13.3% (inactive) in experiment [8] and 14.4% (inactive) in experiment [9]. Also, the inhibition of aggregation in experiment [2] is -4.9% (inactive). Besides, the nuclei count in experiment [2] amounted to 98.2%; in [3], 99.1%. Besides, in [4], the fluorescence slope was -0.451 (inactive). Moreover, the NADPH fluorescence slope in experiment [5] is -4.1e-05 (inactive). Further, in experiment [6], the slope is 0.00599 (inactive). In addition, the compound was called inactive in experiment [7].

On to `O=C(CSc1nnnn1-c1ccccc1)Nc1ccc(Cl)cc1`, for which the cell count in experiment [1] was found to be 561. Further, the inhibition in [1] is -0.2% (inactive); in [3], -73.4% (inactive); in experiment [8], -14.3% (inactive); in experiment [9], -15.3% (inactive). The inhibition of aggregation in experiment [2] was 17.5% (inactive). In addition, the figures for the nuclei count in [2] and in [3] were 108% and 67.8%, respectively. Besides, the fluorescence slope in experiment [4] is -0.377 (inactive). Moreover, the NADPH fluorescence slope in experiment [5] is 4e-06 (inactive). Also, in experiment [6], the slope was 0.00622 (inactive). The outcome in experiment [7] was inactive.

In the case of `CCc1ccccc1N1C(=O)C2CC(C)=C(C)CC2C1=O` (stereo unspecified), the cell count in experiment [1] worked out at 500. Besides, the inhibition was 5.5% (inactive) in experiment [1], -355% (inactive) in [3], 10.5% (inactive) in experiment [8] and 4.14% (inactive) in experiment [9]. Also, the inhibition of aggregation in [2] was 18.2% (inactive). For the same compound, the nuclei count came out at 92.1% in experiment [2] and 124% in experiment [3]. The fluorescence slope in experiment [4] is -0.368 (inactive). Also, the NADPH fluorescence slope in [5] is -5.9e-05 (inactive). In [6], the slope was 0.00511 (inactive). In experiment [7], the compound was called inactive.

In the case of `N#Cc1ccc(CSc2nnc(-c3ccccn3)n2-c2ccccc2)cc1`, the cell count in experiment [1] amounted to 363. In addition, the inhibition in [1] is 5.8% (inactive); in experiment [3] it was -10.3% (inactive); in [8], 11.1% (inactive); in [9], 9.06% (inactive). Further, the inhibition of aggregation in [2] was 10.4% (inactive). For the same compound, the nuclei count in experiment [2] was found to be 91.3%; in experiment [3] it was 112%. Besides, in experiment [4], the fluorescence slope was -0.426 (inactive). The NADPH fluorescence slope in [5] was -1.1e-05 (inactive). Moreover, the slope in [6] was 0.00569 (inactive). The outcome in experiment [7] was “active; weak signal in gallbladder and intestine”.

Consider `Cc1sc2ncnc(Oc3ccc(-n4ccnc4)cc3)c2c1C`, for which the cell count in experiment [1] amounted to 377. Besides, the inhibition in experiment [1] was -13.2% (inactive); in [3], -56.2% (inactive); in experiment [8], -6.33% (inactive); in [9], -14.4% (inactive). The inhibition of aggregation in experiment [2] was -1% (inactive). For the same compound, the nuclei count in experiment [2] was determined as 109%; in experiment [3], 140%. Also, the fluorescence slope in [4] was -0.382 (inactive). Further, the NADPH fluorescence slope in experiment [5] is 7e-06 (inactive). In [6], the slope was 0.00491 (inactive). Also, the compound was classed as inactive in experiment [7].

With `COc1cc(CC(=O)Oc2ccc3c(c2)OCO3)cc(OC)c1OC`, in [1], the cell count worked out at 469. Also, the inhibition is 1.1% (inactive) in experiment [1], -79.4% (inactive) in experiment [3], 2.88% (inactive) in [8] and 99% (active) in [9]. Further, in experiment [2], the inhibition of aggregation is -5.8% (inactive). In addition, the nuclei count in [2] was determined as 112%; in experiment [3] it was 101%. Also, the fluorescence slope in experiment [4] was -0.392 (inactive). In addition, the NADPH fluorescence slope in experiment [5] is -5.2e-05 (inactive). The slope in [6] is 0.00391 (inactive). The call in experiment [7] was inactive.
